Measured values from ChEMBL document CHEMBL2406936, “Highly oxygenated meroterpenoids from fruiting bodies of the mushroom Tricholoma terreum” (J Nat Prod, 2013).

Key:
Type in all cases: functional, cell-based
SMMC-7721 = assay: Cytotoxicity against human SMMC7721 cells after 48 hrs by MTT assay
Procedure, shortened: (§1)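 Cells grown in RPMI1640 or DMEM with 10% FBS at 37 °C under 5% CO2. Adherent lines (A-549, MCF-7, SMMC-7721, SW480) were allowed 12 h to attach before dosing. Suspension HL-60 cells were seeded just before dosing at an initial 1 × 10^5 cells/mL. Compounds in DMSO at 0.0625, 0.32, 1.6, 8 and 40 μmol, in triplicate, for 48 h. MTT read-out. Cisplatin and vinorelbine were the positive controls.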

SW480 = assay: Cytotoxicity against human SW480 cells after 48 hrs by MTT assay; procedure, shortened: as §1
A549 = assay: Cytotoxicity against human A549 cells after 48 hrs by MTT assay; procedure, shortened: as §1
HL-60 = assay: Cytotoxicity against human HL60 cells after 48 hrs by MTT assay; procedure, shortened: as §1
MCF7 = assay: Cytotoxicity against human MCF7 cells after 48 hrs by MTT assay; procedure, shortened: as §1

COc1cc(O)c2c(c1O)C[C@]1(C)O[C@@H]1CC[C@@]1(C)O[C@@H]1C2=O was tested. Which IC50 (SMMC-7721) did it give?
Its IC50 is 11.3 µmol.

And the IC50 (SW480)?
Its IC50 is 14.2 µmol.

And the IC50 (A549)?
Its IC50 is 4.2 µmol.

What about the IC50 (HL-60) of the same compound?
Its IC50 is 4 µmol.

What about the IC50 (MCF7) of the same compound?
Its IC50 is 16.1 µmol.

With COc1cc(O)c2c(c1O)C/C(C)=C\CC[C@@]1(C)O[C@@H]1C2=O as the compound, how does the IC50 (SMMC-7721) read?
The IC50 was 24.7 µmol.

And the IC50 (SW480)?
Its IC50 is > 40 µmol.

What about the IC50 (A549) of the same compound?
The IC50 was 16.4 µmol.

And the IC50 (HL-60)?
Its IC50 is 5.6 µmol.

What about the IC50 (MCF7) of the same compound?
The IC50 was 24.6 µmol.

With COc1cc(O)c2c(c1O)C/C(C)=C\[C@@H](O)C[C@@]1(C)O[C@@H]1C2=O as the compound, how does the IC50 (SMMC-7721) read?
Its IC50 is 14.9 µmol.

What about the IC50 (SW480) of the same compound?
The IC50 was 21.1 µmol.

And the IC50 (A549)?
Its IC50 is 6.5 µmol.

And the IC50 (HL-60)?
The IC50 was 17.8 µmol.

What about the IC50 (MCF7) of the same compound?
Its IC50 is 21 µmol.
